From ChEMBL document CHEMBL4680102, “Design, Synthesis, and Biological Activity of Substrate Competitive SMYD2 Inhibitors” (J Med Chem, 2016)
Values after ≈ are worked out from the molar mass of the structure shown. Blank lines part the entries; values can stand above or below the compound they belong to. Active and inactive are the calls of the source. No cut-off for these calls is given here.

Legend:
[1] = target: T1, N-lysine methyltransferase SMYD2 (Homo sapiens, UniProt Q9NRG4); test: Inhibition of SMYD2 (unknown origin)
T1 sequence (Q9NRG4 whole entry): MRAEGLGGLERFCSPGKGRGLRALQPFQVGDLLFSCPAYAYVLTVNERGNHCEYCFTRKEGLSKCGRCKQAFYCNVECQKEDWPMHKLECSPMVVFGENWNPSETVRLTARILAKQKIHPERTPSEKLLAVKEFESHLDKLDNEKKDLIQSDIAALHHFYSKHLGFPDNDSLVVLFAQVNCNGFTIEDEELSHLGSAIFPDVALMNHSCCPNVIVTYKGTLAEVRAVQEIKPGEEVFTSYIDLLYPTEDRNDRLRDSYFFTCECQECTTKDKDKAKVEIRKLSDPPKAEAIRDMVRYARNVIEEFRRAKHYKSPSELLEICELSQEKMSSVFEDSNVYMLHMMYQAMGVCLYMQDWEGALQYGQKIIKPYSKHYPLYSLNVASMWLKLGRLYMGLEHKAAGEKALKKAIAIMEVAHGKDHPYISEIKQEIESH

[2] = Solubility of compound in 0.1 M phosphate buffer at pH 7.4 at 25 degC after 24 hrs; type: physicochemical
How it was run: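 Solid sample shaken 24 h in 0.1 M phosphate buffer, pH 7.4, 25 °C.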

[3] = Unbound fraction in human plasma by equilibrium dialysis; type: ADME, cell-free
How it was run: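 Human plasma, compound added from DMSO stock; fraction unbound (fu%) by equilibrium dialysis.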

[4] = target: T1, N-lysine methyltransferase SMYD2; test: Inhibition of SMYD2 (unknown origin) expressed in human U2OS cells assessed as reduction in monomethylated p53 levels incubated for 24 hrs by immunofluorescence assay; type: cell-based
How it was run: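 U2OS plated 8,000 cells/well, transfected (Fugene) with FLAG-tagged wild-type SMYD2 construct. Compound from DMSO in media (final DMSO 0.2%), 24 h. Cells PFA-fixed, stained with anti-FLAG (1:800), polyclonal anti-monomethyl p53 K370 peptide antibody (1:1000) and DAPI, then imaged. IC50 from fluorescent intensity per cell for methylation; DAPI count gave the cell-count IC50.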

[5] = Intrinsic clearance in human liver microsomes; type: ADME, Microsome; conditions: read-out: CLH
[6] = Distribution coefficient, logD of compound; type: physicochemical; conditions: octanol/water
[7] = Intrinsic clearance in human liver microsomes; conditions: read-out: CLH
[8] = target: T1, N-lysine methyltransferase SMYD2; test: Binding affinity to SMYD2 (unknown origin) by ITC assay
How it was run: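 Microcal ITC at 23 °C in 25 mM Tris pH 8.5, 50 mM NaCl, 2% DMSO. Cell held ~15 µM SMYD2; syringe 200 µM compound. Eight 4 µL injections gave a final compound:protein molar ratio of ~1.4:1.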

[9] = target: T1, N-lysine methyltransferase SMYD2; test: Ratio of IC50 for SMYD2 (unknown origin) to IC50 for inhibition of SMYD2 (unknown origin) expressed in human U2OS cells; type: cell-based
[10] = tested on: HCT-116; test: Antiproliferative activity against human HCT-116 cells contains wild-type p53 gene assessed as reduction in cell viability at 0.03 to 30 uM incubated for 72 hrs by Alamar blue based assay; type: functional; conditions: dose 0.03-30 µM
How it was run: (§1)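 Matched p53 wild-type/deficient pairs (HCT116 p53+/+ and p53-/-; RKO-neo and RKO-E6a) seeded in triplicate, attached overnight. Media replaced with DMSO control or compound media, 0.03 to 30 µM, 72 h. Viability read as fluorescence after AlamarBlue incubation. Triplicate in two separate experiments; mean ±SEM.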

[11] = tested on: HCT-116; test: Antiproliferative activity against human HCT-116 cells deficient in p53 gene assessed as reduction in cell viability at 0.03 to 30 uM incubated for 72 hrs by Alamar blue based assay; type: functional; conditions: dose 0.03-30 µM; how it was run: as §1
[12] = tested on: RKO; test: Antiproliferative activity against human RKO cells assessed as reduction in cell viability at 0.03 to 30 uM incubated for 72 hrs by Alamar blue based assay; type: functional; conditions: dose 0.03-30 µM; how it was run: as §1
[13] = tested on: RKOE6; test: Antiproliferative activity against human RKOE6 cells assessed as reduction in cell viability at 0.03 to 30 uM incubated for 72 hrs by Alamar blue based assay; type: functional; conditions: dose 0.03-30 µM; how it was run: as §1

Compound: Cc1ccccc1-c1cc(C(=O)NCCCN2CCCC2)c2c(C3CC3)n[nH]c2n1
IC50 [1]: 13.3 µM

Compound: Cc1ccccc1-c1cc(C(=O)NCCCN2CCOCC2)c2cn[nH]c2n1
IC50 [1]: 41.3 µM

Compound: CNCCCNC(=O)c1cc(-c2ccccc2C)nc2[nH]ncc12
IC50 [1]: > 83 µM

Compound: Cc1ccccc1-c1cc(C(=O)NCCCN2CCCCC2)c2cn[nH]c2n1
IC50 [1]: 13.5 µM

Compound: O=C(NCCCN1CCCC1)c1cc(-c2ccccc2F)nc2[nH]ncc12
IC50 [1]: 16.8 µM

Compound: Cc1ccccc1-c1cc(C(=O)NCCCN(C)C)c2cn[nH]c2n1
IC50 [1]: > 61 µM

Compound: CNc1cc(C(=O)NCCCN2CCCC2)cc(-c2ccccc2C)n1
IC50 [1]: 17.7 µM

Compound: Cc1ccccc1-c1cc(C(=O)N2CCC(N3CCCCC3)CC2)c2cn[nH]c2n1
IC50 [1]: 16.9 µM

Compound: Cc1ccccc1-c1cccc(C(=O)NCCCN2CCCC2)c1
IC50 [1]: 17.4 µM

Compound: CCc1ccccc1-c1cc(C(=O)NCCCN2CCCC2)c2cn[nH]c2n1
IC50 [1]: 8.4 µM

Compound: Cc1ccccc1-c1cc(C(=O)NCCCN2CCCC2)ccn1
IC50 [1]: 8.8 µM

Compound: O=C(NCCCN1CCCC1)c1cc(-c2ccccc2N2CCN(CCc3ccc(Cl)c(Cl)c3)CC2)nc2[nH]ncc12
logD [6]: > 3.5
solubility at 24 h [2]: 174 µM (≈ 106 µg/mL)
fraction unbound [3]: < 0.01
IC50 [1]: 0.065 µM
EC50 [4]: 0.549 µM
microsomal CLint [7]: > 300 µL/min/mg

Compound: COc1cccc(CNC2CCN(c3ccccc3-c3cncc(C(=O)NCCCN4CCCC4)c3)CC2)c1
logD [6]: 1.9
solubility at 24 h [2]: 915 µM (≈ 483 µg/mL)
fraction unbound [3]: 0.14
IC50 [1]: 0.039 µM
EC50 [4]: 5.76 µM
microsomal CLint [7]: 28 µL/min/mg

Compound: O=C(NCCCN1CCCC1)c1cncc(-c2ccccc2OC2CN(CCc3ccc(Cl)c(Cl)c3)C2)c1
logD [6]: 2.4
solubility at 24 h [2]: > 1000 µM
fraction unbound [3]: 0.11
IC50 [1]: 0.012 µM
EC50 [4]: > 24 µM
microsomal CLint [7]: 33.5 µL/min/mg

Compound: Cc1ccccc1-c1cc(C(=O)NCCCN2CCC(N3CCCCC3)CC2)c2cn[nH]c2n1
IC50 [1]: 19.6 µM

Compound: CCOc1cccc(C(=O)NC2CC3(CCNCC3)c3ccccc32)c1 (configuration not stated)
Activity [8]: Active

Compound: Cc1ccccc1-c1cc(C(=O)NCCCN2CCCC2)c2c(C)n[nH]c2n1
IC50 [1]: 8.9 µM

Compound: COc1ccccc1-c1cc(C(=O)NCCCN2CCCC2)c2cn[nH]c2n1
IC50 [1]: 14.5 µM

Compound: Cc1ccccc1-c1cc(C(=O)NCCCN2CCCC2)c2cn[nH]c2n1
Kd [8]: 1.73 µM
logD [6]: 1.19
solubility at 24 h [2]: > 1000 µM
fraction unbound [3]: 0.43
IC50 [1]: 5.6 µM
microsomal CLint [7]: 92 µL/min/mg

Compound: CN(CCCN1CCCC1)C(=O)c1cc(-c2ccccc2Br)nc2[nH]ncc12
IC50 [1]: 7.3 µM

Compound: O=C(NCCCN1CCCC1)c1cc(-c2ccccc2Cl)nc2[nH]ncc12
IC50 [1]: 8 µM

Compound: Cc1ccccc1-c1cc(C#N)cc(C(=O)NCCCN2CCCC2)c1
IC50 [1]: 7.3 µM

Compound: CCn1cncc1CN1CCc2[nH]c(=O)cc(-c3ccc(Cl)cc3)c2C1
Activity [8]: Active

Compound: COc1cc(C(=O)NCCCN2CCCC2)cc(-c2ccccc2C)c1
IC50 [1]: 22.1 µM

Compound: Cc1ccccc1-c1cc(C(=O)NCC(O)CN2CCCC2)c2cn[nH]c2n1 (configuration not stated)
IC50 [1]: 12.1 µM

Compound: Cc1ccccc1-c1cc(C(=O)NCC(Cc2ccccc2)CN2CCCC2)c2cn[nH]c2n1 (configuration not stated)
IC50 [1]: 3.6 µM

Compound: COc1cc(C(=O)NCCCN2CCCC2)cc(-c2ccccc2C)n1
IC50 [1]: 9.9 µM

Compound: NCC1(C(=O)Nc2ccc(Cl)cc2)CCN(c2ncnc3[nH]nc(C4CC4)c23)CC1
Activity [8]: Active

Now from value to compound, other results behind:

solubility at 24 h [2]: > 1000 µM
fraction unbound [3]: 0.34
IC50 [1]: 1.05 µM
EC50 [4]: 2.44 µM
Compound: COc1ccc(CCN2CCN(c3ccccc3-c3cc(C(=O)NCCCN4CCCC4)ccn3)CC2)cc1

solubility at 24 h [2]: 722 µM (≈ 369 µg/mL)
fraction unbound [3]: 0.053
IC50 [1]: 0.211 µM
EC50 [4]: 4.14 µM
microsomal CLint [5]: 35 µL/min/mg
Compound: Cc1cccc(CCN2CCN(c3ccccc3-c3cccc(C(=O)NCCCN4CCCC4)c3)CC2)c1

solubility at 24 h [2]: 851 µM (≈ 423 µg/mL)
fraction unbound [3]: 0.08
IC50 [1]: 0.339 µM
EC50 [4]: 4.91 µM
microsomal CLint [5]: 30 µL/min/mg
Compound: O=C(NCCCN1CCCC1)c1cccc(-c2ccccc2N2CCN(CCc3ccccc3)CC2)c1

solubility at 24 h [2]: 34 µM (≈ 19.2 µg/mL)
fraction unbound [3]: < 0.01
IC50 [1]: 0.165 µM
EC50 [4]: 3.23 µM
microsomal CLint [5]: 68 µL/min/mg
Compound: O=C(NCCCN1CCCC1)c1cccc(-c2ccccc2N2CCN(CCc3ccc(Cl)c(Cl)c3)CC2)c1

solubility at 24 h [2]: 332 µM (≈ 176 µg/mL)
fraction unbound [3]: 0.012
IC50 [1]: 0.114 µM
EC50 [4]: 3.12 µM
microsomal CLint [5]: 30 µL/min/mg
Compound: O=C(NCCCN1CCCC1)c1cccc(-c2ccccc2N2CCN(CCc3ccc(Cl)cc3)CC2)c1

solubility at 24 h [2]: 858 µM (≈ 461 µg/mL)
fraction unbound [3]: 0.17
IC50 [1]: 0.017 µM
EC50 [4]: 1.02 µM
IC50 [4]: 2.43 µM
Ratio IC50 [9]: > 2
Compound: O=C(NCCCN1CCCC1)c1cncc(-c2ccccc2N2CCN(CCc3c[nH]c4ccccc34)CC2)c1
Activity [10]: Active
Activity [11]: Active
Activity [12]: Active
Activity [13]: Active

solubility at 24 h [2]: > 1000 µM
fraction unbound [3]: 0.41
IC50 [1]: 0.44 µM
EC50 [4]: 1.22 µM
Compound: COc1cccc(CCN2CCN(c3ccccc3-c3cc(C(=O)NCCCN4CCCC4)ccn3)CC2)c1

solubility at 24 h [2]: 815 µM (≈ 429 µg/mL)
fraction unbound [3]: 0.1
IC50 [1]: 0.273 µM
EC50 [4]: 3.5 µM
microsomal CLint [5]: 36 µL/min/mg
Compound: COc1cccc(CCN2CCN(c3ccccc3-c3cccc(C(=O)NCCCN4CCCC4)c3)CC2)c1

solubility at 24 h [2]: 393 µM (≈ 223 µg/mL)
fraction unbound [3]: 0.011
IC50 [1]: 0.038 µM
EC50 [4]: 0.45 µM
Compound: O=C(NCCCN1CCCC1)c1cncc(-c2ccccc2N2CCN(CCc3ccc(Cl)c(Cl)c3)CC2)c1

solubility at 24 h [2]: 396 µM (≈ 222 µg/mL)
fraction unbound [3]: 0.038
IC50 [1]: 0.028 µM
EC50 [4]: 0.27 µM
microsomal CLint [5]: 21 µL/min/mg
Compound: N#Cc1cc(C(=O)NCCCN2CCCC2)cc(-c2ccccc2N2CCN(CCc3c[nH]c4ccccc34)CC2)c1

solubility at 24 h [2]: > 1000 µM
fraction unbound [3]: 0.13
IC50 [1]: 0.305 µM
EC50 [4]: 1.62 µM
Compound: O=C(NCCCN1CCCC1)c1ccnc(-c2ccccc2N2CCN(CCc3ccc(Cl)cc3)CC2)c1

solubility at 24 h [2]: 246 µM (≈ 132 µg/mL)
fraction unbound [3]: 0.033
IC50 [1]: 0.041 µM
EC50 [4]: 3.46 µM
microsomal CLint [5]: 16 µL/min/mg
Compound: O=C(NCCCN1CCCC1)c1cccc(-c2ccccc2N2CCN(CCc3c[nH]c4ccccc34)CC2)c1

solubility at 24 h [2]: 790 µM (≈ 448 µg/mL)
fraction unbound [3]: 0.014
IC50 [1]: 0.12 µM
EC50 [4]: 5.57 µM
Compound: O=C(NCCCN1CCCC1)c1ccnc(-c2ccccc2N2CCN(CCc3ccc(Cl)c(Cl)c3)CC2)c1

solubility at 24 h [2]: 602 µM (≈ 332 µg/mL)
fraction unbound [3]: 0.073
IC50 [1]: 0.059 µM
EC50 [4]: 2.69 µM
microsomal CLint [5]: 74 µL/min/mg
Compound: COc1cccc(CCN2CCN(c3ccccc3-c3cc(C#N)cc(C(=O)NCCCN4CCCC4)c3)CC2)c1

solubility at 24 h [2]: 923 µM (≈ 495 µg/mL)
fraction unbound [3]: 0.34
IC50 [1]: 0.062 µM
EC50 [4]: 5.61 µM
Compound: O=C(NCCCN1CCCC1)c1ccnc(-c2ccccc2N2CCN(CCc3c[nH]c4ccccc34)CC2)c1

solubility at 24 h [2]: 588 µM (≈ 315 µg/mL)
fraction unbound [3]: 0.023
IC50 [1]: 0.031 µM
EC50 [4]: 1.21 µM
microsomal CLint [5]: 43 µL/min/mg
Compound: Cc1cccc(CCN2CCN(c3ccccc3-c3cc(C#N)cc(C(=O)NCCCN4CCCC4)c3)CC2)c1
